Laboratory results reported in ChEMBL document CHEMBL2086292, “Chalcogenopyrylium compounds as modulators of the ATP-binding cassette transporters P-glycoprotein (P-gp/ABCB1) and multidrug resistance protein 1 (MRP1/ABCC1)” (J Med Chem, 2012).
Each block holds one molecule with its values, some of them ahead of it.

Assays:
[1] = tested on: MDCK-II; assay: Inhibition of P-gp expressed in MDCK2-MDR1 cells at 5 uM by calcein AM accumulation assay relative to LSN 335984; format: cell-based
Summary of the method: (§1)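 MDCKII cells transfected with wild-type human MDR1, seeded at 40000 cells/well and used on day 4. Washed in DPBS with 10 mM HEPES pH 7.4, then compound in the same buffer 30 min at 37 °C. Replaced with compound plus 0.5 μg/mL calcein AM for a further 20 min. Fluorescence read at Ex 485/Em 530 nm. Signal expressed relative to 5 μM LSN 335984, taken as complete inhibition; vehicle 0.25% DMSO. IC50 from 1:1 serial dilutions by variable-slope sigmoidal fit.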

[2] = tested on: MDCK-II; assay: Inhibition of P-gp expressed in MDCK2-MDR1 cells at 25 uM by calcein AM accumulation assay relative to LSN 335984; format: cell-based; summary of the method: as §1
[3] = target: P-gp (ABCB1) (Homo sapiens, UniProt P08183); assay: (§2) Induction of ATPase activity of human His10-tagged P-gp expressed in BHK cells assessed as inorganic phosphate release after 30 mins relative to control; format: cell-based; settings: human His10-tagged P-gp expressed in BHK cells, read-out: FC
P-gp (ABCB1), sequence (P08183 whole entry): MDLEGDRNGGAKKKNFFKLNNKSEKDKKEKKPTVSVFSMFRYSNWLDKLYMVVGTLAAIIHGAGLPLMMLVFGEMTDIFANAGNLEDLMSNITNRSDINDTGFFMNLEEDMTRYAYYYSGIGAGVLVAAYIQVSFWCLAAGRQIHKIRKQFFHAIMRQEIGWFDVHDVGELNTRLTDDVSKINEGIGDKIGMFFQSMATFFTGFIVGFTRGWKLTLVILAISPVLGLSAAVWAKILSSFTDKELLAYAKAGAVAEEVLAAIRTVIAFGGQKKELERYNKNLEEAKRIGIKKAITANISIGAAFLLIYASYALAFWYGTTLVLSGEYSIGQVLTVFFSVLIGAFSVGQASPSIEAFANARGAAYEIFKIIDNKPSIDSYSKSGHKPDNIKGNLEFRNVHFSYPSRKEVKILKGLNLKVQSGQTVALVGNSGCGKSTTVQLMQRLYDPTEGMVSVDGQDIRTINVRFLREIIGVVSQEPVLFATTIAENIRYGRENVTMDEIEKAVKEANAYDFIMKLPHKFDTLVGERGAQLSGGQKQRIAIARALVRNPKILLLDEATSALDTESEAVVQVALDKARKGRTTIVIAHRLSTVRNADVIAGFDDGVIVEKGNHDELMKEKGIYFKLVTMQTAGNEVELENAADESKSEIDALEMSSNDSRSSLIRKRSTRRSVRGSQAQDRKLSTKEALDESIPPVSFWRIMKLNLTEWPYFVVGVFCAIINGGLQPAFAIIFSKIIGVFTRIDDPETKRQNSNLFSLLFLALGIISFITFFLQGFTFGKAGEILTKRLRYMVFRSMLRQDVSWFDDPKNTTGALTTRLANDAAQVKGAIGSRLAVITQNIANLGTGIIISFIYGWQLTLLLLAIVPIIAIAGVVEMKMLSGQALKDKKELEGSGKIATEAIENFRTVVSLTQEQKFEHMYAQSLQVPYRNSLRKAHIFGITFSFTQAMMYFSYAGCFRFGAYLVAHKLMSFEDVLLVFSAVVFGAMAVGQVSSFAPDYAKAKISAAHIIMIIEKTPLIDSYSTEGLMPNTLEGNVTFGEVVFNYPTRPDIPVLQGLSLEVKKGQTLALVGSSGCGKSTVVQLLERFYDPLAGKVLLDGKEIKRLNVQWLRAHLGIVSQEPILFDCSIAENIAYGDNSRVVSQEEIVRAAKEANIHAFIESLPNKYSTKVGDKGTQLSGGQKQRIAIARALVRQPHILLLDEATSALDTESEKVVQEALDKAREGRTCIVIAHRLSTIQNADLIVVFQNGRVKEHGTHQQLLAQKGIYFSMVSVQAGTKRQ
Summary of the method: (§3)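 Human P-gp with C-terminal His10 tag, stably expressed in BHK cells, purified by Ni-chelate chromatography and mixed 1:1 with 10 mg/mL sheep brain phosphatidylethanolamine in TBS (10 mM Tris/HCl pH 7.4, 150 mM NaCl), then sonicated. Compound titrated, 30 min at 37 °C. Inorganic phosphate released from ATP measured. Vmax expressed as fold over basal activity; KM is the concentration giving half-maximal stimulation.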

[4] = target: T1, MRP1 (Multidrug resistance-associated protein 1) (Homo sapiens, UniProt P33527); assay: Inhibition of human MRP1-mediated uptake of [3H]E2-17betaG in HEK cell membrane vesicles at 1 uM by liquid scintillation counting relative to control; format: cell membranes, HEK293; settings: HEK cell membrane vesicles with human MRP1, probe [3H]E2-17betaG
T1 sequence (P33527 whole entry): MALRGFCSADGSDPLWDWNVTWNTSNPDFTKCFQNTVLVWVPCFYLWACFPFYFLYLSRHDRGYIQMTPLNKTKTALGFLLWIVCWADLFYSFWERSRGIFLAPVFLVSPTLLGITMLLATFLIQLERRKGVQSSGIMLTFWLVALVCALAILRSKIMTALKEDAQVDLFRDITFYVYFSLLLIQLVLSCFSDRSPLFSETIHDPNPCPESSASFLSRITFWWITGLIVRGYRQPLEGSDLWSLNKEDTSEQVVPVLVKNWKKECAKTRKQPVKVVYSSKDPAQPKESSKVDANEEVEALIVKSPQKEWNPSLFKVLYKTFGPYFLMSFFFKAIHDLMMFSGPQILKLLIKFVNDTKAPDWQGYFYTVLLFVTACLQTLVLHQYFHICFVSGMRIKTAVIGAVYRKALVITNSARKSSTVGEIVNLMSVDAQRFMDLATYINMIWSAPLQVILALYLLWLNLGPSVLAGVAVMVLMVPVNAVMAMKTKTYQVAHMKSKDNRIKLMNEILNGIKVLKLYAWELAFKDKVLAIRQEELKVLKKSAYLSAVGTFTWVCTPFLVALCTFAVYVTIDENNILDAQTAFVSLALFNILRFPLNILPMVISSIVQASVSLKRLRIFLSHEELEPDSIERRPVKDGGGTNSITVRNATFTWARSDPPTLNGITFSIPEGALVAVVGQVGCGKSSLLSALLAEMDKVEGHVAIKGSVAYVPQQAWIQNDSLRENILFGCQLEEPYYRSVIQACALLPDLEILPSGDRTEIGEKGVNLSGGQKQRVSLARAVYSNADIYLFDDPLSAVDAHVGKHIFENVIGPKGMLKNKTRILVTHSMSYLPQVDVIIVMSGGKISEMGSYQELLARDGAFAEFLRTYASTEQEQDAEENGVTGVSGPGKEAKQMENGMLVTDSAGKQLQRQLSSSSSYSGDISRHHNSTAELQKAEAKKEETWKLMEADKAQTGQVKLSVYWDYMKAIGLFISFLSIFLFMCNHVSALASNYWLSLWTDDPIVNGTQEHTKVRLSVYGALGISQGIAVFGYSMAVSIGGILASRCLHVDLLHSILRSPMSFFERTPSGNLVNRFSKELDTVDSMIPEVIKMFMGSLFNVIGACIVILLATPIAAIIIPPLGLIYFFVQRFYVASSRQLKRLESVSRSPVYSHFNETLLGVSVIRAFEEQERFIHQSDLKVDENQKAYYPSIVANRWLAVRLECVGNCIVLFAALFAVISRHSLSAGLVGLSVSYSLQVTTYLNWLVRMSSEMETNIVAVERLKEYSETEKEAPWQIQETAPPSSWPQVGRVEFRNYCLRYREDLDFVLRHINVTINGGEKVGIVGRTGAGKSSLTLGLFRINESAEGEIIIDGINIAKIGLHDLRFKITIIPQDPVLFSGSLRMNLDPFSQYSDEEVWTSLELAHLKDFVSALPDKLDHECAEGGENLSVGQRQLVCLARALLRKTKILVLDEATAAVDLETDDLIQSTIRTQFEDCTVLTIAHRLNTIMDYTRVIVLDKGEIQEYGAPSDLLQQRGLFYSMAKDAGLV
Summary of the method: (§4)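 Inside-out membrane vesicles from HEK cells stably transfected with human MRP1. Vesicle protein (2 μg) incubated in Tris-sucrose buffer pH 7.4 with 400 nM [3H]E2-17βG, 4 mM ATP or AMP and 10 mM MgCl2, 3 min at 37 °C, in duplicate; DMSO ≤1% final. Stopped by ice-cold dilution and rapid filtration, then scintillation counted. ATP-dependent uptake taken as ATP minus AMP values; inhibition reported as percent.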

[5] = target: T1, MRP1 (Multidrug resistance-associated protein 1); assay: Inhibition of human MRP1 mediated uptake of [3H]E2-17betaG in HEK cell membrane vesicles at 30 uM by liquid scintillation counting relative to control; format: cell membranes, HEK293; settings: HEK cell membrane vesicles with human MRP1, probe [3H]E2-17betaG; summary of the method: as §4
[6] = Octanol-water partition coefficient, log P of the compound in PBS at pH 7.4 after 1 hr by shake flask method; format: physicochemical
Summary of the method: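 Shake-flask method: saturated n-octanol solution shaken with an equal volume of PBS pH 7.4 for 3–5 min, then left to settle 1 h at 23 °C. Concentration in each layer measured spectrophotometrically.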

[7] = target: T1, MRP1 (Multidrug resistance-associated protein 1); assay: Inhibition of human MRP1-mediated uptake of [3H]E2-17betaG in HEK cell membrane vesicles at 10 uM by liquid scintillation counter; format: cell membranes, HEK293; settings: HEK cell membrane vesicles with human MRP1, probe [3H]E2-17betaG; summary of the method: as §4
[8] = tested on: P-glycoprotein (MDR1); assay: P-glycoprotein-mediated transport in MDCK2-MDR1 cells assessed as permeability across apical to basolateral side at 5 uM after 1 hr; settings: dog, MDCK-MDR1
[9] = Inhibition of P-gp expressed in MDCK2-MDR1 cells by calcein AM accumulation assay; format: cell-based; settings: MDCK-II
Summary of the method: as §1, with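 “min.” for “min. Fluorescence read at Ex 485/Em 530 nm. Signal expressed relative to 5 μM LSN 335984, taken as complete inhibition; vehicle 0.25% DMSO.”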

[10] = Normalized ratio of the compound assessed as ratio of PBA/AB in absence of LSN 335984 to ratio of PBA/AB in presence of LSN 335984 in MDCK2-MDR1 cells at 5 uM after 1 hr; format: ADME, cell-based, Canis lupus familiaris; settings: dog, mdck-mdr1, 1 h
Summary of the method: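 MDCKII-MDR1 cells seeded at 50000 cells/cm² on Transwell filters, used on day 6. Preincubated 30 min with 4.3 mg/mL BSA in DPBSH, with or without 5 μM LSN 335984. Compound (5 μM) added to the apical or basolateral donor chamber and incubated 1 h at 37 °C with nutation. Donor and receiver samples quantified by LC-MS/MS. AB and BA permeabilities calculated. Normalized ratio is the BA/AB ratio without inhibitor divided by the ratio with inhibitor.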

[11] = tested on: P-glycoprotein (MDR1); assay: P-glycoprotein-mediated transport in MDCK2-MDR1 cells assessed as permeability across basolateral to apical side at 5 uM after 1 hr; settings: dog, MDCK-MDR1
[12] = target: T1, MRP1 (Multidrug resistance-associated protein 1); assay: Inhibition of human MRP1 mediated uptake of [3H]E2-17betaG in HEK cell membrane vesicles at 5 uM by liquid scintillation counting relative to control; format: cell membranes, HEK293; settings: HEK cell membrane vesicles with human MRP1, probe [3H]E2-17betaG
Summary of the method: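 Inside-out vesicles from stably transfected HEK-MRP1 cells (2 μg protein) in Tris-sucrose buffer pH 7.4 with [³H]E₂17βG 400 nM, ATP or AMP 4 mM, MgCl₂ 10 mM, 3 min at 37 °C, compound at 5 μM; DMSO ≤1%; stopped by ice-cold dilution, rapid filtration, scintillation counting; ATP-dependent uptake = ATP minus AMP; duplicate wells.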

[13] = target: T2, ATP-dependent translocase ABCB1 (Homo sapiens, UniProt P08183); assay: Inhibition of VER-stimulated human His10-tagged P-gp ATPase activity expressed in BHK cells after 15 mins; format: cell-based
T2 sequence (P08183 whole entry): as the sequence (P08183 whole entry) above

[14] = Inhibition of P-gp mediated [3H]VIN efflux in MDCK2-MDR1 cells by scintillation counter; format: cell-based; settings: MDCK-II
Summary of the method: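 MDCKII-MDR1 monolayers on Transwell filters, used on day 6. Rinsed in DPBSH, then preincubated 30 min at 37 °C with compound ([…]) in BSA/DPBSH. [3H]vinblastine (0.25 μCi/mL) plus compound added basolaterally and fresh compound solution added apically. Apical buffer replaced every 10 min; apical radioactivity counted by scintillation. IC50 fitted.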

[15] = target: T2, ATP-dependent translocase ABCB1; assay: as §2; format: cell-based; settings: bhk, 0.5 h; summary of the method: as §3

SMILES: CC(C)(C)c1cc(-c2ccc(C(=O)O)s2)cc(C(C)(C)C)[s+]1
inhibition [1]: 0% | inhibition [2]: 0% | fold induction at 0.5 h [3]: 3.5 | inhibition at 1 µM [4]: 8%

SMILES: Cc1cc(C(C)(C)C)[se+]c(C(C)(C)C)c1
inhibition at 30 µM [5]: 0%

SMILES: Cc1cc(-c2ccc(N(C)C)cc2)cc(-c2ccc(N(C)C)cc2)[se+]1
fold induction at 0.5 h [3]: 1.4 | inhibition at 1 µM [4]: 15%

SMILES: c1ccc(-c2cc(-c3ccc(N4CCOCC4)cc3)[te+]c(-c3ccc(N4CCOCC4)cc3)c2)cc1
inhibition at 30 µM [5]: 89% | fold induction at 0.5 h [3]: 4

SMILES: Nc1ccc(-c2cc(-c3ccc(N4CCOCC4)cc3)cc(-c3ccc(N)cc3)[te+]2)cc1
inhibition at 1 µM [4]: 8%

SMILES: CC(C)(C)c1cc(-c2ccc(C(=S)N3CCCCC3)s2)cc(C(C)(C)C)[te+]1
fold induction at 0.5 h [3]: 7.4 | inhibition at 5 µM [12]: 50%

SMILES: CC(C)(C)c1cc(-c2ccc(C(=O)O)s2)cc(C(C)(C)C)[te+]1
IC50 [13]: 162 µM | fold induction at 0.5 h [3]: < 1.4 | inhibition at 5 µM [12]: 24%

SMILES: CN(C)c1ccc(-c2cc(-c3ccc(N(C)C)cc3)[s+]c(C(C)(C)C)c2)cc1
inhibition at 30 µM [5]: 94% | fold induction at 0.5 h [3]: 7.2

More lines, main results first:

logD at 1 h [6]: 1.4 | inhibition at 10 µM [7]: 59% | Papp A-B at 1 h, 5 µM [8]: 0.56 ×10⁻⁶ cm/s | IC50 [9]: 18 µM | fold induction at 0.5 h [3]: 6.6 | Ratio [10]: 4 | Papp B-A at 1 h, 5 µM [11]: 2.2 ×10⁻⁶ cm/s | inhibition at 1 µM [4]: 0%
SMILES: CN(C)c1ccc(-c2cc(-c3ccc(C(=O)N4CCCCC4)s3)cc(C(C)(C)C)[s+]2)cc1.F[P-](F)(F)(F)(F)F

inhibition at 30 µM [5]: 96% | fold induction at 0.5 h [3]: 10.1
SMILES: CN(C)c1ccc(-c2cc(-c3ccc(N(C)C)cc3)[se+]c(C(C)(C)C)c2)cc1

inhibition at 30 µM [5]: 31% | fold induction at 0.5 h [3]: 5.9
SMILES: CCN(CC)C(=O)c1ccccc1-c1cc(C(C)(C)C)[se+]c(C(C)(C)C)c1

logD at 1 h [6]: 0.7 | inhibition at 10 µM [7]: 32% | Papp A-B at 1 h, 5 µM [8]: 0.18 ×10⁻⁶ cm/s | fold induction at 0.5 h [3]: 3.7 | Ratio [10]: 15 | Papp B-A at 1 h, 5 µM [11]: 30 ×10⁻⁶ cm/s | inhibition at 1 µM [4]: 0%
SMILES: CC(C)(C)c1cc(-c2ccc(C(=S)N3CCCCC3)s2)cc(C(C)(C)C)[s+]1.[Cl-]

inhibition at 30 µM [5]: 43% | fold induction at 0.5 h [3]: 13.5
SMILES: CCN(CC)C(=O)c1ccccc1-c1cc(-c2ccc(N(C)C)cc2)[s+]c(C(C)(C)C)c1
inhibition [1]: 2% | inhibition [2]: 13%

inhibition at 1 µM [4]: 0%
SMILES: Cc1cc(-c2ccccc2)[s+]c(-c2ccccc2)c1

logD at 1 h [6]: 2.1 | inhibition at 30 µM [5]: 93% | inhibition at 10 µM [7]: 93% | Papp A-B at 1 h, 5 µM [8]: 0.03 ×10⁻⁶ cm/s | IC50 [9]: 38 µM | fold induction at 0.5 h [3]: 5.2 | Ratio [10]: 705 | Papp B-A at 1 h, 5 µM [11]: 32 ×10⁻⁶ cm/s | inhibition at 1 µM [4]: 36%
SMILES: CN(C)c1ccc(-c2cc(-c3ccc(C(=S)N4CCCCC4)s3)cc(C(C)(C)C)[s+]2)cc1.[Cl-]
inhibition [1]: 31% | inhibition [2]: 74% | IC50 [14]: 11.5 µM

inhibition at 30 µM [5]: 71% | fold change (FC) [15]: 4.4
SMILES: CC(C)(C)c1cc(-c2ccc(C(=S)N3CCCCC3)s2)cc(C(C)(C)C)[s+]1.F[P-](F)(F)(F)(F)F

logD at 1 h [6]: 2.1 | inhibition at 10 µM [7]: 78% | Papp A-B at 1 h, 5 µM [8]: 0.17 ×10⁻⁶ cm/s | IC50 [9]: 24 µM | fold induction at 0.5 h [3]: 6 | Ratio [10]: 79 | Papp B-A at 1 h, 5 µM [11]: 62 ×10⁻⁶ cm/s | inhibition at 1 µM [4]: 18%
SMILES: CN(C)c1ccc(-c2cc(-c3ccc(C(=O)N4CCCCC4)s3)cc(-c3ccc(N(C)C)cc3)[s+]2)cc1.F[P-](F)(F)(F)(F)F
IC50 [14]: 5.9 µM
